# Screening results (PubChem BioAssay)
# DNMT1 inh: inhibitors of human DNMT1 | P26358 | DNMT1 molecular beacon, Hinp1I cleavage, fluorescence | inhibition (reported as % activation of signal), % at 10 µM | 0.83% of 360,000 active; in the data active = inhibition above about 50%
# LMPTP block: LMPTP (human) inhibition. P24666. recombinant LMPTP-A, OMFP fluorogenic substrate, fluorescence intensity. inhibition, % at 20 µM. 0.22% of 360,000 active. AID 651560;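 active = compounds that cut the enzyme signal by at least half of the control window in the single-dose screen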
# Target sequence (P24666 whole entry, looked up): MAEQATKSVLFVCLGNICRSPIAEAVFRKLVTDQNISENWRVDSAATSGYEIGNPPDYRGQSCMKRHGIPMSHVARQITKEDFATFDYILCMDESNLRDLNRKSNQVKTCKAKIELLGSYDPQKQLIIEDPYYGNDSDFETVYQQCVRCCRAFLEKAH
#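 Buffer or medium: Bis-Tris pH 6.0, DTT, detergent; Assay system: LMPTP-A enzyme; Quantity: 0.625 nM enzyme; Detection: endpoint fluorescence intensity; Times: 50 min dark incubation at room temperature; Controls: substrate-only low control, DMSO enzyme-plus-substrate high control; Doses: single 20 µM dose; Read-out: percent inhibition versus substrate-only and uninhibited controls; Reagent: 400 µM OMFP.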
# Scp-1 inhibitor: Scp-1 (human) phosphatase inhibition | Q9GZU7 | Recombinant Scp1, phosphopeptide, malachite green phosphate absorbance | inhibition, % at 20 µM | 0.88% of 340,000 active | AID 493091;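 active = inhibition above about 50% at 20 µM, limit read from the data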
# Target sequence (Q9GZU7 76-261 limits assumed): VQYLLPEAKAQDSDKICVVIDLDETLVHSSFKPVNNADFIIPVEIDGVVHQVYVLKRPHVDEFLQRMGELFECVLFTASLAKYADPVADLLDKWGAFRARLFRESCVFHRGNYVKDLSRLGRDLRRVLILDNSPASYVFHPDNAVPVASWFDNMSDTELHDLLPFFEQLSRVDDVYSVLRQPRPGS
#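 System: truncated SCP-1 phosphatase (76-261aa); medium: Tris acetate buffer pH 5.5 with MgCl2 and Tween-20; incubation: 45 min room-temperature reaction, 5 min colour, 30 min stabiliser; compound: single 20 µM dose, 1% DMSO; reagent: Phosphorylated 17-residue peptide substrate; read-out: % inhibition at 20 µM; technique: colorimetric free-phosphate detection, absorbance 630 nm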
# SUMO1-SIM PPI: alters human SUMO1 binding to SIM partners. SUMO1 binding to a labelled peptide, TR-FRET, 1 h. inhibition, % at 20 µM. 0.33% of 360,000 active; in the data active = inhibition above about 37%
# Target sequence (P63165 whole entry, looked up): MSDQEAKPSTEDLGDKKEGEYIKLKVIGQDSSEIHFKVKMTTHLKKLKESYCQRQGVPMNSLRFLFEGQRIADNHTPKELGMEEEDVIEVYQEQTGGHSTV
# STEP block: blocks human striatal-enriched tyrosine phosphatase; P54829; recombinant STEP, OMFP fluorogenic substrate, fluorescence; inhibition, % at 20 µM; 0.25% of 360,000 active;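 active = inhibition at 20 µM, scaled per plate between control wells, above about 37%, limit read from the data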
#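 medium = Bis-Tris buffer pH 6.0, 2.5 mM DTT, 0.005% Tween 20 | test system = STEP (striatal-enriched tyrosine phosphatase) enzyme, cell-free | measure = normalized % inhibition | compound dosing = 20 µM, 1% DMSO | also added = 25 µM OMFP | schedule = reaction 20 min, ambient temperature | measured by = fluorescence read at 480 nm ex / 540 nm em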
# DNMT1 confirm: confirmation of human DNMT1 inhibitors. DNMT1 molecular beacon HinP1I cleavage, fluorescence. 8% of 2,300 active. shares compounds with DNMT1 inh. inhibition, % at 10 µM;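 active = average inhibition of at least 30% in the single-concentration confirmation test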
# DNMT1 interf: shows spectral interference in the DNMT1 beacon assay. 1% of 2,300 active. shares compounds with DNMT1 inh. activation (fluorescence interference), % at 10 µM. DNMT1 molecular beacon spectral interference counterscreen, fluorescence 485/520;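 active = activation of at least 30% at 10 µM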;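 note: DNMT1 catalytic domain with a HinP1I cleavage step and a FAM/dabcyl DNA beacon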
# Numbers stand for hits; i = inactive; nt = no result shown. A selection: hits, their analogues and other compounds. The true share with any hit is near 1.7%.
SMILES,DNMT1 inh,LMPTP block,Scp-1 inhibitor,SUMO1-SIM PPI,STEP block,DNMT1 confirm,DNMT1 interf
C=CC[C@@H](CC(=O)N[C@H](CO)Cc1ccccc1)C(=O)NC[C@@H](OC(=O)[C@@H](CC=C)Cc1ccc(F)cc1)c1ccccc1,76.6,i,i,i,i,i,i
Cc1cc(C)nc(Nc2ccc(Br)cc2C(=O)O)n1,55.0,i,i,i,i,i,i
Cc1ccc(-c2nnn(CC(=O)Nc3ccc(S(=O)(=O)N4CCC(C)CC4)cc3)n2)cc1,i,i,i,i,i,nt,nt
Cc1cccc(NC(=O)CSCC(=O)Nc2ccccc2N2CCCCC2)c1,93.7,i,i,i,i,i,i
O=C(O)C/C(=C\c1cc(Cl)c2c(c1)OCO2)c1nc2ccccc2s1,52.9,i,i,i,i,i,i
O=C(CCc1nc2ccccc2c(=O)[nH]1)Nc1nnc(SCc2ccc(Cl)cc2)s1,68,i,i,i,i,i,i
COc1cccc(C(C(=O)NC2CCCC2)N2CCN(c3cc(C)ccc3C)CC2)c1OC (stereo unspecified),nt,i,nt,i,nt,nt,nt
Nc1nc(=S)c2ncn([C@@H]3O[C@H](CO)[C@@H](O)[C@H]3O)c2[nH]1,i,i,i,i,i,nt,nt
Cc1ccc(N=Cc2c(O)[nH]c3ccccc23)c([N+](=O)[O-])c1,59,i,i,i,i,i,i
Clc1cccc(Cc2c(-c3ccco3)nc3ccc(Br)cn23)c1,67.9,i,nt,i,i,i,i
CC1CCN(C(=O)CSc2nnc(CNC(=O)c3ccc(F)cc3)o2)CC1,i,i,i,i,i,nt,nt
NS(=O)(=O)c1ccc(CCNC(=O)c2ccc(Cl)c(S(=O)(=O)NCc3ccco3)c2)cc1,i,i,i,i,i,nt,nt
CC1CC(NC(=O)N(C)C)N(C)C(=O)N1 (stereo unspecified),66,i,i,i,i,i,i
O=C(COC(=O)COc1ccccc1)NCc1ccco1,i,i,i,i,i,nt,nt
COC(=O)c1cc(=O)nc(NN=Cc2ccc(OC)cc2)s1,i,i,nt,i,i,nt,nt
Cc1ccc(-n2nc3ccc(NC(=O)/C=C/c4ccco4)cc3n2)cc1,104,i,i,i,i,i,i
CC1(C)Cc2c(sc(NC(=O)C(C)(C)C)c2C#N)C(C)(C)N1,i,i,i,i,i,nt,nt
C=CC[C@@H](CC(=O)N[C@@H](CO)Cc1ccccc1)C(=O)N[C@H](COC(=O)[C@@H](CC=C)Cc1ccc(F)cc1)Cc1ccccc1,61.7,i,i,i,i,i,i
CCOC(=O)c1cnn(-c2ccc(C)cc2)c1N,i,i,i,i,i,nt,nt
Nc1ccc(N(c2ccccc2)c2ccc(N)cc2)cc1,61.8,i,i,i,i,i,i
O=C(O)CCC(=O)N1N=C(c2c(-c3ccccc3)c3cc(Cl)ccc3[nH]c2=O)CC1c1ccco1 (stereo unspecified),i,i,i,i,i,nt,nt
O=C(Nc1sc2c(c1C(=O)O)CCC2)C(=O)N1CCOCC1,61,i,i,i,i,i,i
O=C(NCCc1ccccc1)c1ccc(-c2ccc(F)cc2)o1,i,i,i,i,i,nt,nt
CN(CCC#N)C(=O)COC(=O)c1c2c(nc3ccccc13)/C(=C/c1ccco1)CC2,100,59,78,i,i,i,i
Cn1c(=O)c2cc(S(=O)(=O)NC(C(=O)Nc3cccc(F)c3)c3ccccc3)ccc2n(C)c1=O (stereo unspecified),82.8,i,i,i,i,i,i
SMILES,DNMT1 inh,LMPTP block,Scp-1 inhibitor,SUMO1-SIM PPI,STEP block,DNMT1 confirm,DNMT1 interf
Cc1cccc(CC(=O)NCCN2CCCCC2)c1,56.6,i,i,i,i,i,i
O=C(CSc1nnc(NC2CCCCC2)s1)Nc1ccc2c(c1)C(=O)c1ccccc1C2=O,i,i,i,i,i,nt,nt
CC(C)(C)c1ccc(S(=O)(=O)N2CCc3nc4ccccc4c(C(=O)O)c3C2)cc1,i,i,i,i,i,nt,nt
COc1ccc(CC(NC(C)=O)C(=O)NC2CCN(C(=O)Nc3ccccc3C)CC2)cc1OC (stereo unspecified),i,i,i,i,i,nt,nt
CC(C)(C)c1ccc(-c2csc(NC(=O)CN3C(=O)NC4(CCCCC4)C3=O)n2)cc1,54,i,i,i,i,i,i
CCC(=O)N1CCC1(C)C(=O)Nc1ccc2scnc2c1 (stereo unspecified),i,i,nt,i,i,nt,nt
CN(C)CCN(C(=O)/C=C/c1cccs1)c1nc2c(F)cc(F)cc2s1,58,i,i,i,i,i,i
N#C/C(=C\c1coc2ccccc2c1=O)C(N)=S,i,i,i,i,i,nt,nt
CCc1ccc(NC(=O)CNS(=O)(=O)c2c(C)noc2C)cc1,68,i,i,i,i,i,i
CCN(CC)S(=O)(=O)c1ccc(S(=O)(=O)NCc2cccs2)cc1,i,i,i,i,i,nt,nt
O=C(CN1C(=O)/C(=C/c2ccco2)SC1=S)Nc1ccc(O)c(C(=O)O)c1,86.7,i,63.4,83.8,59.5,i,i
CCOC(=O)N1CCN(S(=O)(=O)c2ccc3[nH]cc(C(=O)O)c(=O)c3c2)CC1,i,i,i,i,i,nt,nt
CCCC[N+](C)(C)CCC(=O)NC(C)(C)CS(=O)(=O)[O-],66,i,i,i,i,i,i
COc1ccccc1N1CC(C(=O)OCC(=O)c2c(N)n(C)c(=O)n(C)c2=O)CC1=O (stereo unspecified),i,i,nt,i,i,nt,nt
C(=N\C(/N=C/c1ccco1)c1ccco1)/c1ccco1,71,i,i,i,i,i,i
CC(=O)Nc1sc(C)c(C)c1C(=O)OCC(=O)NC(C)c1ccccc1 (stereo unspecified),i,i,i,i,i,nt,nt
CC(=O)C1=CCC(c2ccc(Br)cc2)N(S(=O)(=O)c2ccc(C)cc2)C1 (stereo unspecified),i,i,nt,i,i,nt,nt
O=C1c2ccccc2C(c2nnnn2-c2ccc3c(c2)OCCO3)N1Cc1ccc(F)cc1 (stereo unspecified),nt,i,nt,i,nt,nt,nt
CC1CC(C)(C)N(C(=O)CN2C(=O)CCC2=O)c2ccccc21 (stereo unspecified),i,i,i,i,i,nt,nt
COc1ccc2nc(C)cc(SCC(=O)Nc3c(C)cc(C)cc3C)c2c1,55.1,i,i,i,i,i,i
Cn1cc(/C=C(\C#N)C(=O)Nc2cccc([N+](=O)[O-])c2)c2ccccc21,60.7,i,i,i,i,i,i
O=C(CSc1nnc(SCc2ccccc2Cl)s1)N/N=C/c1ccc(C(=O)O)cc1,i,i,i,i,i,nt,nt
O=C1c2ccccc2-c2onc3ccc(N4CCCC4)c1c23,i,i,i,i,i,nt,nt
O=C(CC[C@H]1O[C@@H](n2cnc3c(NC(=O)c4ccccc4)ncnc32)[C@H](O)[C@@H]1O)NCc1nc2ccccc2[nH]1,116,i,nt,44,i,i,i
